Results taken from ChEMBL document CHEMBL1909507, “Substituted phenyl 4-(2-oxoimidazolidin-1-yl)benzenesulfonamides as antimitotics. Antiproliferative, antiangiogenic and antitumoral activity, and quantitative structure-activity relationships” (Eur J Med Chem, 2011).
Active and inactive are the calls of the source. The rule behind the calls is not given here.

Assays:
M21 [1] = test: Cell cycle arrest in human M21 cells assessed as accumulation at G0/G1 phase at 5 times IC50 after 24 hrs using propidium iodide staining by flow cytometric analysis (reference value: 61%); assay type: functional
Method in brief: (§1)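 Cells were trypsinized, fixed in ice-cold ethanol, treated with RNase, and stained with propidium iodide (1 mg/mL stock) for 1 h on ice. Cell-cycle distribution was measured by flow cytometry.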

M21 [2] = test: Cell cycle arrest in human M21 cells assessed as accumulation at S phase at 5 times IC50 after 24 hrs using propidium iodide staining by flow cytometric analysis (reference value: 30%); assay type: functional; method in brief: as §1
M21 [3] = test: Cell cycle arrest in human M21 cells assessed as accumulation at G2/M phase at 5 times IC50 after 24 hrs using propidium iodide staining by flow cytometric analysis (reference value: 9%); assay type: functional; method in brief: as §1
MDA-MB-231 [4] = test: Displacement of N,N'-ethylenebis(iodoacetamide) from beta-tubulin colchicine-binding site in human MDA-MB-231 cells at 1000 times IC50 preincubated for 2 hrs before N,N'-ethylenebis(iodoacetamide) addition measured after 1.5 hrs by chemiluminescence assay; assay type: cell-based
Method in brief: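 EBI (100, final) was added for 1.5 h at 37 °C with drug present; control was 0.5% DMSO. Sonicated lysates (20 µg protein) were run on 10% SDS-PAGE and blotted with anti-β-tubulin TUB 2.1. The β-tubulin–EBI adduct was scored by ECL.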

M21 [5] = test: Disruption of cytoskeleton microtubule structure of human M21 cells at 5 times IC50 after 16 hrs by indirect immunofluorescence assay; assay type: functional, cell-based
Method in brief: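 Cells were fixed in 3.7% formaldehyde, permeabilized with saponin, and stained with anti-β-tubulin TUB 2.1, Alexa-488 anti-mouse secondary and DAPI. Fluorescence microscopy was used for imaging.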

[6] = Toxicity against fertilized chicken embryo assessed as mortality at 3 ug, iv by CAM assay; assay type: organism-based, Gallus gallus; conditions: in vivo, read-out: Activity
Method in brief: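 HT-1080 fibrosarcoma cells (3.5 × 10⁵ cells/egg) grafted onto the chorioallantoic membrane of fertilized chicken eggs (10 days preincubation). On day 11, drug in DMSO diluted into excipient (ethanol:cremophor:PBS 6.25:6.25:87.5) given iv at 3 µg per egg. Chick mortality recorded over 7-day tumor growth period. Untreated eggs as negative controls and for normalization. Cumulative results from two independent experiments, 10–12 eggs each.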

HT-1080 [7] = test: Antitumor activity against human HT1080 cells xenografted in chicken chorioallantoic membrane assessed as inhibition of tumor growth at 1 to 3 ug, iv measured on day 17 by CAM assay; assay type: functional
Method in brief: (§2)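 Fertilized chicken eggs were incubated 10 days, then 3.5 × 10⁵ HT-1080 cells/egg were applied to the exposed chorioallantoic membrane. On day 11, drug was given iv in DMSO diluted in excipient (ethanol:cremophor:PBS 6.25:6.25:87.5). Read-out was tumor wet weight as % of untreated eggs, plus chick mortality. Data were pooled from two independent experiments of 10–12 eggs each.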

HT-1080 [8] = test: Antiangiogenic activity in human HT1080 cells xenografted in chicken chorioallantoic membrane assessed as vascular disruption at 1 to 3 ug, iv measured on day 17 by CAM assay; assay type: functional
CHO-TAX 5-6 [9] = test: Ratio of IC50 for paclitaxel-resistant CHO-TAX 5-6 cells to IC50 for CHO cells; assay type: functional, Cricetulus griseus
Method in brief: (§3)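 Each ratio is the IC50 in the resistant line divided by the IC50 in its parental line (CHO for CHO-TAX 5-6 and CHO-VV 3-2; CEM for CEM-VLB).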

CHO-VV 3-2 [10] = test: Antiproliferative activity against colchicine and vinblastine-resistant CHO-VV 3-2 cells after 48 hrs by SRB assay; assay type: functional, cell-based; conditions: Cricetulus griseus, CHO-VV 3-2, 48 h
Method in brief: (§4)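 Adherent cells were seeded per line (e.g. HT-29 5000, M21 3500, MCF7 7500, CHO and CHO-VV 3-2 and CHO-TAX 5-6 1000 cells/well) and grown 24 h at 37 °C, 5% CO₂. DMSO-solubilized drug was diluted in medium and added at 1000–0.98 nM for 48 h. Cells were fixed with cold 10% TCA and stained with 0.1% sulforhodamine B, with absorbance read at 530–565 nm.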

CHO-VV 3-2 [11] = test: Ratio of IC50 for colchicine and vinblastine-resistant CHO-VV 3-2 cells to IC50 for CHO cells; assay type: functional, Cricetulus griseus; method in brief: as §3
[12] = Antiproliferative activity against human multidrug-resistant CEM/VLB cells after 48 hrs by SRB assay; assay type: functional
CCRF-CEM [13] = test: Ratio of IC50 for human multidrug-resistant CEM/VLB cells to IC50 for human CEM cells; assay type: functional; method in brief: as §3
HT-1080 [14] = test: Antitumor activity against human HT1080 cells xenografted in chicken chorioallantoic membrane assessed as inhibition of tumor growth at 3 ug, iv measured on day 17 by CAM assay; assay type: functional; method in brief: as §2
HT-29 = test: Antiproliferative activity against human HT-29 cells after 48 hrs by SRB assay; assay type: functional, cell-based; conditions: HT-29, 48 h; method in brief: as §4
M21 [15] = test: Antiproliferative activity against human M21 cells after 48 hrs by SRB assay; assay type: functional, cell-based; conditions: M21, 48 h; method in brief: as §4
MCF7 = test: Antiproliferative activity against human MCF7 cells after 48 hrs by SRB assay; assay type: functional, cell-based; conditions: MCF7, 48 h; method in brief: as §4
K562 = test: Antiproliferative activity against human K562 after 48 hrs by SRB assay; assay type: functional, cell-based; conditions: K562, 48 h
L1210 = test: Antiproliferative activity against mouse L1210 after 48 hrs by SRB assay; assay type: functional, cell-based; conditions: L1210, 48 h
DU-145 = test: Antiproliferative activity against human DU145 after 48 hrs by SRB assay; assay type: functional, cell-based; conditions: DU-145, 48 h
HT-1080 [16] = test: Antiproliferative activity against human HT1080 after 48 hrs by SRB assay; assay type: functional, cell-based; conditions: HT-1080, 48 h; method in brief: as §4
MDA-MB-231 [17] = test: Antiproliferative activity against human MDA-MB-231 after 48 hrs by SRB assay; assay type: functional, cell-based; conditions: MDA-MB-231, 48 h
SK-OV-3 = test: Antiproliferative activity against human SKOV3 after 48 hrs by SRB assay; assay type: functional, cell-based; conditions: SK-OV-3, 48 h; method in brief: as §4
CCRF-CEM [18] = test: Antiproliferative activity against human CEM after 48 hrs by SRB assay; assay type: functional, cell-based
CHO-TAX 5-6 [19] = test: Antiproliferative activity against paclitaxel-resistant CHO-TAX 5-6 cells after 48 hrs by SRB assay; assay type: functional, cell-based; conditions: Cricetulus griseus, CHO-TAX 5-6, 48 h; method in brief: as §4
[20] = Antiproliferative activity against mouse B16F0 after 48 hrs by SRB assay
[21] = Antiproliferative activity against mouse P388D1 after 48 hrs by SRB assay; conditions: P388D1, 48 h
CHO = test: Antiproliferative activity against Chinese hamster CHO after 48 hrs by SRB assay; conditions: Cricetulus griseus

SMILES: COc1ccc(/C=C\c2cc(OC)c(OC)c(OC)c2)cc1O [COMBRETASTATIN A4]
- Activity (M21 [1]): 2%
- Activity (M21 [2]): 0%
- Activity (M21 [3]): 98%
- Activity (MDA-MB-231 [4]): Active
- Activity (M21 [5]): Active
- mortality [6]: 45%
- growth inhibition (GI) (HT-1080 [7]): 45%
- Activity (HT-1080 [8]): 48%

SMILES: Cc1ccc(C)c(NS(=O)(=O)c2ccc(N3CCNC3=O)cc2)c1
- Ratio IC50 (CHO-TAX 5-6 [9]): 0.7
- IC50 (CHO-VV 3-2 [10]): 110 nM
- Ratio IC50 (CHO-VV 3-2 [11]): 1.4
- IC50 [12]: 120 nM
- Ratio IC50 (CCRF-CEM [13]): 1.6
- Activity (M21 [1]): 1%
- Activity (M21 [2]): 20%
- Activity (M21 [3]): 79%
- Activity (MDA-MB-231 [4]): Active
- Activity (M21 [5]): Active
- mortality [6]: 27%
- inhibition (HT-1080 [14]): inactive
- IC50 (HT-29): 46 nM
- IC50 (M21 [15]): 27 nM
- IC50 (MCF7): 48 nM
- IC50 (K562): 72 nM
- IC50 (L1210): 81 nM
- IC50 (DU-145): 1610 nM
- IC50 (HT-1080 [16]): 65 nM
- IC50 (MDA-MB-231 [17]): 110 nM
- IC50 (SK-OV-3): 72 nM
- IC50 (CCRF-CEM [18]): 74 nM
- IC50 (CHO-TAX 5-6 [19]): 54 nM
- IC50 [20]: 86 nM
- IC50 [21]: 79 nM
- IC50 (CHO): 77 nM
